Measurements published in ChEMBL document CHEMBL1150361, “Inhibitors of tubulin polymerization: synthesis and biological evaluation of hybrids of vindoline, anhydrovinblastine and vinorelbine with thiocolchicine, podophyllotoxin and baccatin III” (2008).
Calls of active or inactive are those of the source. The calls are words filed in the database; no cut-off is given here.

How the values were obtained:
A549 [1] = assay: Cytotoxicity against human A549 cells after 24 hrs by MTS assay; format: functional, cell-based
How it was run: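 A549 cells seeded at 10³ cells/well, allowed to attach 24 h, then exposed to drug prepared in medium at 1, 10 or 100 µM for 24 h. MTS/PES reagent added, 1 h at 37 °C, absorbance read at 490 nm. Quintuplicate wells; viability expressed as percentage of control.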

A549 [2] = assay: Cytotoxicity against human A549 cells at 10 uM after 24 hrs […]; format: functional, cell-based
Tubulin (Sus scrofa) = Tubulin (Sus scrofa) (UniProt P02554+P02550); assay: Inhibition of pig brain tubulin polymerization at 10 uM
Sequence of Tubulin (Sus scrofa) (P02550 whole entry, looked up): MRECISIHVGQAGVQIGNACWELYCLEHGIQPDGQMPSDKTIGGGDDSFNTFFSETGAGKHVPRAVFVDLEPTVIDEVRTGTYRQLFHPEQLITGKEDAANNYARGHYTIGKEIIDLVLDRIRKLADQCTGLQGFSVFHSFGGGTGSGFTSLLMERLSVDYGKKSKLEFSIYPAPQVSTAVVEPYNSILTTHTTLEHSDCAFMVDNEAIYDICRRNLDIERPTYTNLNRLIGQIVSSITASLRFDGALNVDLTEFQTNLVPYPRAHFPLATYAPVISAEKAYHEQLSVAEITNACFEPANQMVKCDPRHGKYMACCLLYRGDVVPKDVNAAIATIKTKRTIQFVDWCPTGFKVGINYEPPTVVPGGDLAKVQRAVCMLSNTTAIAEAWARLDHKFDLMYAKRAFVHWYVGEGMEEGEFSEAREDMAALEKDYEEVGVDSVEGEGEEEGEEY
Sequence of Tubulin (Sus scrofa) (P02554 whole entry, looked up): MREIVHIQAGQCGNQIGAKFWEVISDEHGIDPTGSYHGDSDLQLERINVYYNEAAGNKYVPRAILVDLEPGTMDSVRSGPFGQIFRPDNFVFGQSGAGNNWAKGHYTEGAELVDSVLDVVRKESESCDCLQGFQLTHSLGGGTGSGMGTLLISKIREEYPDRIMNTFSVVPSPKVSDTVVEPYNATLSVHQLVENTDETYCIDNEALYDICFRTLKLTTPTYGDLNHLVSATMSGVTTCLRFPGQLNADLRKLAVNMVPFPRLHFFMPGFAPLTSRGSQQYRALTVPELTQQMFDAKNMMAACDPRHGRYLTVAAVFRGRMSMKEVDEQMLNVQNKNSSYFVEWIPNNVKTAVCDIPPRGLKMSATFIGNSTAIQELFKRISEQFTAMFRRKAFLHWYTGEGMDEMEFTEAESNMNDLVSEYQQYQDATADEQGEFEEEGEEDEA
How it was run: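 Tubulin purified from porcine brain by three warm-cold cycles plus anion-exchange to remove MAPs. Tubulin at 2.7 mg/ml was preincubated with drug (final 10 µM, 0.2% DMSO) in GTP-free K-Pipes pH 6.9 buffer with 10% glycerol, 15 min at 37 °C. Then 1 mM GTP was added and the mix held 30 min at 37 °C. Polymer and soluble fractions were separated at 30,000g and run on SDS-PAGE with Coomassie staining; densitometry; unpaired t-test.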

A549 [3] = assay: Cell cycle arrest in human A549 cells assessed as accumulation at G2/M phase at 10 uM at 24 hrs; format: functional
How it was run: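 A549 human lung carcinoma cells were grown in E-MEM with 10% FBS, 2 mM L-glutamine, penicillin and non-essential amino acids at 37 °C, 5% CO2. Cells were seeded at 10⁵–2·10⁵ per well, attached 24 h, then drug-treated (DMSO vehicle control) for 24 h at 37 °C. They were harvested by trypsin, stained for DNA with the CycleTEST PLUS kit, and analysed by flow cytometry for G2/M fraction.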

| SMILES | Activity (A549 [1]) | Activity (A549 [2]) | Activity (Tubulin (Sus scrofa)) | Activity (A549 [3]) [%] |
| --- | --- | --- | --- | --- |
| CC[C@]12C=CCN3CC[C@@]4(c5ccc(OC)cc5N(C)[C@H]4[C@@](O)(C(=O)OC)[C@@H]1OC(=O)CCCCCCCCC(=O)O[C@H]1c4cc5c(cc4[C@@H](c4cc(OC)c(OC)c(OC)c4)[C@H]4C(=O)OC[C@@H]41)OCO5)[C@@H]32 | Active | – | – | – |
| CCC1=C[C@H]2CN(C1)Cc1c([nH]c3ccccc13)[C@@](C(=O)OC)(c1cc3c(cc1OC)N(C)[C@H]1[C@@](O)(C(=O)OC)[C@H](OC(=O)CCC(=O)O[C@H]4c5cc6c(cc5[C@@H](c5cc(OC)c(OC)c(OC)c5)[C@H]5C(=O)OC[C@@H]54)OCO6)[C@]4(CC)C=CCN5CC[C@]31[C@@H]54)C2 | Active | Active | – | – |
| CC[C@]12C=CCN3CC[C@@]4(c5ccc(OC)cc5N(C)[C@H]4[C@@](O)(C(=O)OC)[C@@H]1OC(=O)CCC(=O)OC1C[C@@]4(O)[C@@H](OC(=O)c5ccccc5)[C@@H]5[C@]6(OC(C)=O)CO[C@@H]6C[C@H](O[Si](CC)(CC)CC)[C@@]5(C)C(=O)[C@H](OC(C)=O)C(=C1C)C4(C)C)[C@@H]32 (some centres not stated) | Active | – | – | – |
| CC[C@]12C=CCN3CC[C@@]4(c5ccc(OC)cc5N(C)[C@H]4[C@@](O)(C(=O)OC)[C@@H]1OC(=O)CCCCCCCCC(=O)N[C@H]1CCc4cc(OC)c(OC)c(OC)c4-c4ccc(SC)c(=O)cc41)[C@@H]32 | Active | – | – | – |
| CCC1=C[C@H]2CN(C1)Cc1c([nH]c3ccccc13)[C@@](C(=O)OC)(c1cc3c(cc1OC)N(C)[C@H]1[C@@](O)(C(=O)OC)[C@H](OC(=O)CCC(=O)N[C@H]4CCc5cc(OC)c(OC)c(OC)c5-c5ccc(SC)c(=O)cc54)[C@]4(CC)C=CCN5CC[C@]31[C@@H]54)C2 | Active | – | – | – |
| CC[C@]12C=CCN3CC[C@@]4(c5ccc(OC)cc5N(C)[C@H]4[C@@](O)(C(=O)OC)[C@@H]1OC(=O)CCC(=O)O[C@H]1c4cc5c(cc4[C@@H](c4cc(OC)c(OC)c(OC)c4)[C@H]4C(=O)OC[C@@H]41)OCO5)[C@@H]32 | Active | – | – | – |
| CC[C@]12C=CCN3CC[C@@]4(c5ccc(OC)cc5N(C)[C@H]4[C@@](O)(C(=O)OC)[C@@H]1OC(=O)CCCCCCCCC(=O)OC1C[C@@]4(O)[C@@H](OC(=O)c5ccccc5)[C@@H]5[C@]6(OC(C)=O)CO[C@@H]6C[C@H](O[Si](CC)(CC)CC)[C@@]5(C)C(=O)[C@H](OC(C)=O)C(=C1C)C4(C)C)[C@@H]32 (some centres not stated) | Active | – | Active | – |
| CC[C@]12C=CCN3CC[C@@]4(c5ccc(OC)cc5N(C)[C@H]4[C@@](O)(C(=O)OC)[C@@H]1OC(=O)CCC(=O)N[C@H]1CCc4cc(OC)c(OC)c(OC)c4-c4ccc(SC)c(=O)cc41)[C@@H]32 | Active | – | Active | 74 |
